# Most compounds without a hit are left out; they make up all but 9.6% or so of the library.
# bCat nuc transl = alters nuclear translocation of beta-catenin in HeLa cells. immunofluorescence imaging. nuclear translocation activity, % at 5 µM. 190,000 tested, 0.3% active;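 active means nuclear translocation activity above 50% at 5 µM, with a well cell count of 50 or more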;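 further: per-cell ratio of nuclear to cytoplasmic median beta-catenin stain intensity; plate controls were DMSO negative control for no effect and GSK-3 inhibitor IX positive control for full effect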
#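 Test system: human HeLa cells, native beta-catenin. Compound dosing: 5 µM primary single dose, 0.1% DMSO, 0.02–20 µM confirmation series. Incubation: compound exposure 24 h at 37°C. Detection: beta-catenin immunostaining with DAPI counterstain, 20x imaging, 6 fields/well. Read-out basis: Nuclear/cytoplasmic beta-catenin signal ratio, % activation.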
# BaF3 tox = reduces parental Ba/F3 cell viability, JAK2V617F counter-screen. CellTiter-Glo ATP luminescence. inhibition, % at 5.6 µM. 220,000 tested, 1.1% active. AID 1486;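 active means inhibition above a per-campaign cutoff, the mean inhibition of all tested compounds plus 3 SD, cut at about 27% in these data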;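 further: 0% = DMSO wells and 100% = JAK Inhibitor I control wells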
# Lmaj promast = Leishmania major promastigote growth inhibition. Leishmania major promastigotes, resazurin fluorescence viability. 200,000 tested, 9% active. inhibition, % at 10 µM; in the data active means inhibition above about 50%;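 further: promastigotes grown with compound for 44 hours at 28 °C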
# APP transl inh = APP translation inhibition; SH-SY5Y APP 5'UTR-luciferase reporter, luminescence; inhibition, % at 2 µM; 190,000 tested, 0.82% active;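 active means inhibition above a set limit, derived from the sample mean plus 3 SD, cut at about 45% in these data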
# MT stabilize HCS = microtubule stabilization, imaging screen. HeLa tubulin immunostaining HCS, 24 h; share of cells brighter than vehicle mean+2SD. % tubulin-high responders, % at 10 µM. 200,000 tested, 0.83% active. AID 2205;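 active means plate Z-score above 3 for both tubulin-high and condensed-nucleus cell shares, with cell loss under 80%, at 10 µM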;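 further: anti alpha tubulin signal scored within the nucleus-defined area of each cell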
# Ba/F3 V617F tox = loss of viability in JAK2V617F-driven Ba/F3 cells | Ba/F3 EpoR-JAK2V617F viability, ATP luminescence | inhibition, % at 5.6 µM | 220,000 tested, 1.1% active;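 active means inhibition above the campaign mean plus 3 SD over all tested compounds, cut at about 24% in these data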;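 further: cytokine-independent growth of Ba/F3 cells driven by EpoR plus mutant JAK2; 0% = DMSO-treated cells and 100% = JAK inhibitor I control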
# Active calls of the source: *; . = not tested or not shown.
SMILES,bCat nuc transl,BaF3 tox,Lmaj promast,APP transl inh,MT stabilize HCS,Ba/F3 V617F tox
O=C1C=C(Nc2ccccc2O)c2ccccc2C1=O,.,7,100*,2,88,1
O=C(c1cc([N+](=O)[O-])ccc1N1CCCCC1)N1CCCCC1,-1,1,3,-11,2,-2
CCN1CCCC1CNc1ncnc2c1[nH]c1ccc(Cl)cc12 (centres undefined),2,2,96*,-9,6,4
COc1ccccc1OCCN1C(=O)S/C(=C\c2ccco2)C1=O,-1,1,55*,2,2,-1
CCc1cccc(C)c1NC(=O)c1ccc(CN2CCc3ccccc3C2)cc1,3,-1,66*,-14,5,-2
O=C(N[C@@H](Cc1ccccc1)c1nc2ccccc2[nH]1)c1cc([N+](=O)[O-])ccc1Cl,.,6,89*,15,1,-1
C=CCNCCCCOc1ccccc1-c1ccccc1,3,10,98*,3,3,0
CC1CCCN(CCOCCSc2ccccc2)C1 (centres undefined),0,9,98*,-13,3,4
Cn1cccc1CC(=O)N/N=C/c1ccc([N+](=O)[O-])cc1,-4,0,.,.,.,1
COc1ccc(C2SCCN2C(=S)Nc2ccc(F)cc2)cc1 (centres undefined),1,5,22,1,4,-3
Cc1ccc2cccc(S(=O)(=O)Nc3ccc4c(c3)OCO4)c2n1,0,4,96*,-12,2,-1
O=C(CN1CCCCC1)Nc1ccc(F)c(Cl)c1,3,9,-6,3,2,-1
O=C(CSc1nc2ccccc2n1CCc1ccccc1)c1ccc(O)c(O)c1,4,1,-5,1,3,-2
Cc1ccc(NC(=O)Nc2ncnc3nc[nH]c23)cc1,-1,-1,.,.,.,-1
COc1cc2c(cc1NC(=O)CSc1nc3cc(Cl)ccc3s1)oc1ccccc12,-2,5,51*,-26,6,0
COc1cc(CC(=O)Nc2ccc3c(c2)CCC3)cc(OC)c1OC,.,6,89*,11,2,0
O=C1NCCN/C1=C\C(=O)c1ccc(Br)cc1,0,-3,.,.,.,-1
Cc1cc(C)c(C#N)c(SC(C(=O)NC(C)(C)C)c2ccccc2)n1 (centres undefined),-2,2,.,.,.,0
COCCN(C(=S)Nc1cc(C)cc(C)c1)C(C)c1cccnc1 (centres undefined),1,0,95*,4,4,-2
CC(C)C(=O)N1CCN(c2cc(N3CCN(C)CC3)c(F)cc2[N+](=O)[O-])CC1,2,12,96*,-14,1,9
Cc1ccc(OCCCC(=O)NCc2ccco2)cc1,-2,5,-2,13,1,-2
Cc1cc(C)cc(Nc2nc3c(S(=O)(=O)c4ccccc4)nnn3c3ccccc23)c1,-9,3,50,-9,5,0
COc1ccc(-c2csc(NC(=O)COC(=O)C3=COCCO3)n2)cc1,8,1,5,-45,4,-2
O=S(=O)(NCc1csc(-c2cccs2)n1)c1cccc(C(F)(F)F)c1,2,3,.,.,.,1
Cc1ccc(C2CN=NC23CCc2ccccc2C3=O)cc1 (centres undefined),.,1,-4,-43,2,0
SMILES,bCat nuc transl,BaF3 tox,Lmaj promast,APP transl inh,MT stabilize HCS,Ba/F3 V617F tox
Cc1cc(C)n(-c2ccc(F)cc2CN2CCN(Cc3ccccc3)C(CCO)C2)n1 (centres undefined),-1,2,-2,-5,5,-2
O=C1NC(=Nc2ccccc2)S/C1=C\C=C\c1ccco1,4,-1,5,-13,17*,-3
CCOC(=O)c1ccccc1NC(=O)CN(c1ccc(OCC)cc1)S(C)(=O)=O,69*,37*,27,52*,13,27*
Cc1ccc2cc3cc(C(=O)N(CC(=O)NC4CCCC4)c4cccc(C)c4C)sc3nc2c1,.,11,51*,11,1,4
c1ccc(CNc2ncnc3c2cnn3-c2ccccc2)cc1,12,5,-4,18,54*,3
Cc1ccc(S(=O)(=O)NCCSc2nnnn2-c2cc(C)ccc2C)cc1,5,3,100*,-2,4,-1
C/C(=N\NC(=O)C(c1ccncc1)N1CCOCC1)c1ccc(Br)cc1 (centres undefined),0,4,-4,-7,3,-2
COc1ccccc1-c1cc(C(F)(F)F)nc(S(=O)(=O)CCCC(=O)NC(C)C)n1,1,5,89*,-5,6,0
CCCN(Cc1nnc(-c2ccccc2Cl)o1)C(=O)c1cc([N+](=O)[O-])cc([N+](=O)[O-])c1,0,7,98*,-5,6,0
Cc1cc(C)c2c(N)c3cccc(C)c3nc2n1,-3,19,100*,27,13*,13
CCOC(=O)c1cc2c(=O)n3ccccc3nc2n(CCOC)c1=NC(=O)c1c(-c2c(F)cccc2Cl)noc1C,0,5,67*,-17,14,6
OCCN1CCN(CC(O)COc2ccc3c(c2)OCO3)CC1 (centres undefined),-4,4,-2,7,1,0
O=C(CCNc1cccc(F)c1)c1cccc([N+](=O)[O-])c1,-6,5,80*,-10,3,0
CCSCc1nnc(SCC(=O)Nc2cc(F)ccc2C)n1C,0,3,-5,5,1,0
O=C1c2cccc3cccc(c23)C(=O)N1CC1CCN(S(=O)(=O)c2ccc(F)cc2)CC1,3,1,98*,-8,2,1
COc1cc2c(cc1NC(=O)/C=C/c1ccccc1)oc1ccccc12,1,7,10,1,2,0
O=C(CCn1cnc(-c2ccccc2)c1-c1ccccc1)N/N=C/c1ccccc1O,-3,-2,98*,1,7,-5
CCc1cc2c(=O)c(-c3ccc4c(c3)OCCO4)c(C)oc2cc1OS(C)(=O)=O,2,6,45,-11,11*,1
Cc1ccc2nc(Cl)c(CN(C(=O)c3cnccn3)C3CCCCC3)cc2c1,.,1,53*,-5,2,-4
COc1ccccc1C(=O)C1CCCN(C(=O)CN2CCCCC2=O)C1 (centres undefined),3,-1,-3,-20,4,-1
Cc1nc2ccc(Cl)cc2c(-c2ccccc2Cl)c1CC(=O)O,4,4,24,0,1,0
Cc1nc(SCCCSc2n[nH]c(C)n2)n[nH]1,-1,2,-12,-9,2,-2
O=C(Nc1ccc(F)cc1)c1nn(-c2ccccc2)c(=O)cc1Cl,0,-4,98*,-6,5,-3
